Here are results for 6 molecules from ChEMBL document CHEMBL4049390, “Combination of amino acid/dipeptide with ligustrazine-betulinic acid as antitumor agents” (Eur J Med Chem, 2017).

Assay [1] is described as follows: Therapeutic index, ratio of IC50 for MDCK cells to IC50 for human A549 cells. The essentials: (§1)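 Ratios were calculated from MTT IC50 values (72 h exposure, A490 read-out, n = 3). Potency index = cisplatin IC50 / compound IC50. Therapeutic index = MDCK IC50 / tumour-line IC50.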
Assay [2] in a line: Therapeutic index, ratio of IC50 for MDCK cells to IC50 for human HT-29 cells. The essentials: as §1
The nature of assay [3]: Therapeutic index, ratio of IC50 for MDCK cells to IC50 for human BGC823 cells. The essentials:
as §1

Assay [4] in a line: Therapeutic index, ratio of IC50 for MDCK cells to IC50 for human HepG2 cells. The essentials:
as §1

Assay [5] deals with HT-29. The assay can be described thus: Antiproliferative activity against human HT-29 cells after 72 hrs by MTT assay. It counts as functional, cell-based. Particulars: HT-29, 72 h. The essentials: (§2)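 MTT assay. Log-phase cells were seeded at 3×10^3 cells/well and left overnight, then exposed to serial dilutions of compound (DMSO solutions) for 72 h in RPMI 1640 with 10% heat-inactivated FBS at 37 °C, 5% CO2. MTT (5 mg/mL, 20 µL) was added for 4 h at 37 °C and the formazan dissolved in DMSO. A490 was read. % inhibition = (1 − sample OD/control OD)×100; IC50 is the 50% growth-inhibition concentration. Triplicates, n = 3 independent experiments.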
A general note: Formazan colour is commonly taken as a measure of viable cells.

Assay [6] concerns HepG2. The assay can be described thus: Antiproliferative activity against human HepG2 cells after 72 hrs by MTT assay. The class given is functional, cell-based. Particulars: HepG2, 72 h. The essentials:
as §2

Assay [7] concerns HeLa. Description: Antiproliferative activity against human HeLa cells after 72 hrs by MTT assay. It counts as functional, cell-based. The essentials:
as §2

Assay [8] has as its system A549. The assay can be described thus: Antiproliferative activity against human A549 cells after 72 hrs by MTT assay. Particulars: A549, 72 h. The class given is functional, cell-based. The essentials:
as §2

Assay [9] relates to MDCK. The assay can be described thus: Antiproliferative activity against MDCK cells after 72 hrs by MTT assay. The class given is cell-based. Particulars: Canis lupus familiaris. The essentials:
as §2

Assay [10] concerns BGC-823. The assay can be described thus: Antiproliferative activity against human BGC823 cells after 72 hrs by MTT assay. It counts as functional, cell-based. Particulars: BGC-823, 72 h. The essentials: as §2
In assay [11] the test system is HeLa. Description: Therapeutic index, ratio of IC50 for MDCK cells to IC50 for human HeLa cells. The essentials: as §1

Bounds are passed on as bounds.

In the case of `C=C(C)[C@@H]1CC[C@]2(C(=O)OCc3nc(C)c(C)nc3C)CC[C@]3(C)[C@H](CC[C@@H]4[C@@]5(C)CC[C@H](OC(=O)[C@H](C)NC(=O)[C@@H]6CCCN6)C(C)(C)[C@@H]5CC[C@]43C)[C@@H]12`, the “Ratio IC50” value in assay [1], in assay [2], in [3], in assay [4] and in assay [11] was greater than 10 in each case. Besides, the IC50 (in general, the point on the concentration scale where inhibition reaches its midpoint) was 3.56 µM in assay [5]; 3.39 µM in assay [6]; 2.33 µM in assay [7]; 4.08 µM in [8]; greater than 40 µM in assay [9]; 2.52 µM in [10].

For the molecule `C=C(C)[C@@H]1CC[C@]2(C(=O)OCc3nc(C)c(C)nc3C)CC[C@]3(C)[C@H](CC[C@@H]4[C@@]5(C)CC[C@H](OC(=O)CNC(=O)[C@@H]6CCCN6)C(C)(C)[C@@H]5CC[C@]43C)[C@@H]12`, the half-inhibitory concentration (IC50) in assay [5] is 4.11 µM; in assay [6] it was 3.48 µM; in assay [7], 2.2 µM; in [8] it was 2.98 µM; in [9], 6.63 µM; in [10] it was 0.84 µM.

As to `C=C(C)[C@@H]1CC[C@]2(C(=O)OCc3nc(C)c(C)nc3C)CC[C@]3(C)[C@H](CC[C@@H]4[C@@]5(C)CC[C@H](OC(=O)[C@@H](N)CCCCN)C(C)(C)[C@@H]5CC[C@]43C)[C@@H]12`, the “Ratio IC50” value in assay [1], in [2], in assay [3], in assay [4] and in assay [11] was greater than 10 in each case. Moreover, the IC50 in assay [5] is 2.64 µM; in [6], 2.39 µM; in assay [7] it was 2.62 µM; in assay [8], 1.26 µM; in [9], greater than 40 µM; in assay [10] it was 2.16 µM.

For `C=C(C)[C@@H]1CC[C@]2(C(=O)OCc3nc(C)c(C)nc3C)CC[C@]3(C)[C@H](CC[C@@H]4[C@@]5(C)CC[C@H](OC(=O)[C@H](C)NC(=O)CN)C(C)(C)[C@@H]5CC[C@]43C)[C@@H]12`, the “Ratio IC50” value in assay [1], in assay [2], in [3], in assay [4] and in assay [11] was greater than 10 each time. In addition, the IC50 in assay [5] was 4.38 µM; in assay [6] it was 2.17 µM; in assay [7] it was 5.57 µM; in assay [8] it was 2.45 µM; in [9], greater than 40 µM; in [10], 1.49 µM.

With `C=C(C)[C@@H]1CC[C@]2(C(=O)OCc3nc(C)c(C)nc3C)CC[C@]3(C)[C@H](CC[C@@H]4[C@@]5(C)CC[C@H](OC(=O)CN(C)C(=O)[C@@H]6CCCN6)C(C)(C)[C@@H]5CC[C@]43C)[C@@H]12`, the half-maximal inhibitory concentration (IC50) in [5] stood at 5.98 µM; in [6] it was 3.75 µM; in assay [7] it was 3.02 µM; in assay [8] it was 3.91 µM; in [9], 11.3 µM; in assay [10], 1.83 µM.

Consider `C=C(C)[C@@H]1CC[C@]2(C(=O)OCc3nc(C)c(C)nc3C)CC[C@]3(C)[C@H](CC[C@@H]4[C@@]5(C)CC[C@H](OC(=O)[C@@H](N)CC(C)C)C(C)(C)[C@@H]5CC[C@]43C)[C@@H]12`, for which the IC50 is greater than 20 µM in assay [5]; greater than 40 µM in assay [6]; greater than 20 µM in assay [7]; greater than 20 µM in assay [8]; greater than 40 µM in assay [9]; greater than 20 µM in assay [10].
